Here are results for six molecules from ChEMBL document CHEMBL1141450, “Anthraquinones with quinone reductase-inducing activity and benzophenones from Morinda citrifolia (noni) roots” (J Nat Prod, 2007).

In data set [1] the test system is Hepa lclc7. Nature of the data set: Induction of mouse quinone reductase in mouse Hepa lclc7 cells assessed as concentration required to double enzyme activity. The format is cell-based. An outline of the steps: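 Quinone reductase induction assay in Hepa 1c1c7 murine hepatoma cells (ATCC CRL-2026), with isoliquiritigenin as the positive control. CD is the concentration needed to double QR activity.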

A short description of data set [2]: Cytotoxicity against mouse Hepa lclc7 cells. It is filed as cell-based. An outline of the steps:
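Hepa 1c1c7 murine hepatoma cells (ATCC CRL-2026) were tested in the QR induction assay format. IC50 is the concentration inhibiting cell growth by 50%.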

A short description of data set [3]: Chemoprevention index, ratio of IC50 for mouse Hepa lclc7 cells to activity against mouse quinone reductase. The format is functional. An outline of the steps:
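Chemoprevention index is calculated as IC50 divided by CD. IC50 is the concentration giving 50% growth inhibition of Hepa 1c1c7 cells. CD is the concentration doubling quinone reductase activity in the same cells. Isoliquiritigenin is the positive control.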

A short description of data set [4]: Cytotoxicity against mouse Hepa lclc7 cells at 20 ug/mL. It is filed as cell-based.

Turning to `O=C1c2ccccc2C(=O)c2cc(CO)c(O)cc21`, in data set [1], the Activity was determined as 0.94 µM. Further, in data set [2], the IC50 (commonly the concentration that inhibits the measured activity by half) is above 78 µM. In addition, the Ratio in data set [3] is reported as above 83.

As to `Cc1c(O)cc2c(c1O)C(=O)c1ccc(O)cc1C2=O`, the Activity in data set [1] was 0.56 µM. For the same molecule, inhibition in data set [2] was half-maximal at 47 µM (IC50). Moreover, the Ratio in data set [3] was found to be 85.

For the molecule `COc1c(O)cc2c(c1O)C(=O)c1ccc(O)cc1C2=O`, the Activity in data set [1] was 0.009 µM; in data set [4], “Non-toxic”.

`O=C1c2ccccc2C(=O)c2c1ccc(O)c2O` [ATHRAQUINONES A]: in data set [1], the Activity was determined as 12 µM. The same molecule gave an IC50 in data set [2] of 62 µM. In data set [3], the Ratio is listed as 5.1.

As for `O=C(/C=C/c1ccc(O)cc1)c1ccc(O)cc1O` [ISOLIQUIRITIGENIN], the Activity in data set [1] worked out at 4.3 µM. Moreover, in data set [2], the IC50 stood at 39 µM. In data set [3], the Ratio is recorded as 9.2.

For `Cc1c(O)cc2c(c1O)C(=O)c1ccccc1C2=O` [Rubiadin], the Activity in data set [1] was 8.1 µM. Also, in data set [2], the IC50 is above 74 µM. In addition, in data set [3], the Ratio is above 9.
